Blank lines part the entries; values can stand above or below the molecule they belong to. Calls of active or inactive are those of the source. No cut-off for these calls is given here. Starred links: 1 amine or outer side, 2 acyl side, 3 side chain; linkers in the order of their positions; H or OH if unused. Non-standard residues stand in square brackets, D forms with d. Residues, ends and D or L forms follow the SMILES beside them. *: point of attachment. Pro(cis-4-OPh) = O=C(O)[C@@H]1C[C@H](Oc2ccccc2)CN1; Phe(3,5-F2) = N[C@@H](Cc1cc(F)cc(F)c1)C(=O)O; Bip = N[C@@H](Cc1ccc(-c2ccccc2)cc1)C(=O)O; Cysteamide = C(CS[*:3])N[*:1]; Tle = CC(C)(C)[C@H](N)C(=O)O; X1 = CCCCCCCCCCCCCCCCCCSCCN*; NMeA = CN[C@@H](C)C(=O)O; X3 = CCCCCCCCCCCCCCCCCC*; Ac4c = NC1(C(=O)O)CCC1
How the values were obtained:
[1] = Drug level in C57BL/6 mouse plasma at 10 mg/kg, sc after 30 mins by LC-MS analysis; assay type: ADME, organism-based; details: in vivo, 0.5 h
Procedure, shortened: (§1)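 Mice individually weighed, then given a single SC dose of 10 mg/kg. Blood taken by retro-orbital bleeding at set time points. Plasma levels measured by triple-quadrupole LC/MS; plasma half-life derived from these levels.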

[2] = Tmax in C57BL/6 mouse at 10 mg/kg, sc by LC-MS analysis; assay type: ADME, organism-based; details: in vivo; procedure, shortened: as §1
[3] = Cmax in C57BL/6 mouse at 10 mg/kg, sc by LC-MS analysis; assay type: ADME, organism-based; parameters: route subcutaneous, dose 10 mg/kg; details: in vivo; procedure, shortened: as §1
[4] = system: MDA-MB-231; assay: Antiproliferative activity against human MDA-MB-231 cells assessed as growth inhibition after 48 hrs by PrestoBlue dye based fluorescence assay; assay type: functional, cell-based; details: MDA-MB-231, 48 h
[5] = system: NALM-6; assay: Antiproliferative activity against human NALM6 cells assessed as growth inhibition after 48 hrs by PrestoBlue dye based fluorescence assay; assay type: functional, cell-based; details: NALM-6, 48 h
[6] = system: SK-MEL-28; assay: Antiproliferative activity against human SK-MEL-28 cells assessed as growth inhibition after 48 hrs by PrestoBlue dye based fluorescence assay; assay type: functional, cell-based; details: SK-MEL-28, 48 h
[7] = Antiproliferative activity against human UM-SCC-6 cells assessed as growth inhibition after 48 hrs by PrestoBlue dye based fluorescence assay; assay type: functional, cell-based; details: UM-SCC-6, 48 h
[8] = Antiproliferative activity against human CEM-R cells assessed as growth inhibition after 48 hrs by PrestoBlue dye based fluorescence assay; assay type: functional, cell-based
[9] = system: BXPC-3; assay: Antiproliferative activity against human BxPC3 cells assessed as growth inhibition after 48 hrs by PrestoBlue dye based fluorescence assay; assay type: functional, cell-based; details: BXPC-3, 48 h
[10] = system: DU-145; assay: Antiproliferative activity against human DU145 cells assessed as growth inhibition after 48 hrs by PrestoBlue dye based fluorescence assay; assay type: functional, cell-based; details: DU-145, 48 h
[11] = Antiproliferative activity against human COLO357/FG cells assessed as growth inhibition after 48 hrs by PrestoBlue dye based fluorescence assay; assay type: functional, cell-based; details: COLO 357/FG
[12] = Antiproliferative activity against human M249 cells assessed as growth inhibition after 48 hrs by PrestoBlue dye based fluorescence assay; assay type: functional, cell-based; details: M249, 48 h
[13] = system: VCaP; assay: Antiproliferative activity against human VCap cells assessed as growth inhibition after 48 hrs by PrestoBlue dye based fluorescence assay; assay type: functional, cell-based
[14] = system: MCF7; assay: Antiproliferative activity against human MCF7 cells assessed as growth inhibition after 48 hrs by PrestoBlue dye based fluorescence assay; assay type: functional, cell-based; details: MCF7, 48 h
[15] = system: T84; assay: Antiproliferative activity against human T84 cells assessed as growth inhibition after 48 hrs by PrestoBlue dye based fluorescence assay; assay type: functional, cell-based; details: T84, 48 h
[16] = system: MOLT-4; assay: Antiproliferative activity against human MOLT-4 cells assessed as growth inhibition after 48 hrs by PrestoBlue dye based fluorescence assay; assay type: functional, cell-based; details: MOLT-4, 48 h
[17] = system: SW480; assay: Antiproliferative activity against human SW480 cells assessed as growth inhibition after 48 hrs by PrestoBlue dye based fluorescence assay; assay type: functional, cell-based; details: SW480, 48 h
[18] = Antiproliferative activity against human UM-SCC-5 cells assessed as growth inhibition after 48 hrs by PrestoBlue dye based fluorescence assay; assay type: functional, cell-based; details: UM-SCC-5, 48 h
[19] = system: HCC1954; assay: Antiproliferative activity against human HCC1954 cells assessed as growth inhibition after 48 hrs by PrestoBlue dye based fluorescence assay; assay type: functional, cell-based; details: HCC1954, 48 h
[20] = system: FaDu; assay: Antiproliferative activity against human FADU cells assessed as growth inhibition after 48 hrs by PrestoBlue dye based fluorescence assay; assay type: functional, cell-based
[21] = Antiproliferative activity against human BTTR cells assessed as growth inhibition after 48 hrs by PrestoBlue dye based fluorescence assay; assay type: functional, cell-based
[22] = system: KOPN-8; assay: Induction of apoptosis in human KOPN8 cells assessed as viable cells at 10 uM after 24 hrs by AnnexinV/PI-staining based flow cytometry; assay type: functional; details: read-out: Activity
Procedure, shortened: (§2)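 KOPN-8 cells treated with 1 or 10 μM compound, alone or as an equimolar two-compound mixture. Cultured for a time course, then stained with annexin V and propidium iodide. Read by flow cytometry; populations gated by annexin V/PI staining, including annexin V+/PI+ double positives.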

[23] = system: KOPN-8; assay: Induction of apoptosis in human KOPN8 cells assessed as late apoptotic cells at 10 uM after 72 hrs by AnnexinV/PI-staining based flow cytometry; assay type: functional; procedure, shortened: as §2
[24] = system: KOPN-8; assay: Induction of apoptosis in human KOPN8 cells assessed as viable cells at 10 uM after 168 hrs by AnnexinV/PI-staining based flow cytometry; assay type: functional; details: read-out: Activity; procedure, shortened: as §2
[25] = system: KOPN-8; assay: Induction of apoptosis in human KOPN8 cells assessed as late apoptotic cells at 10 uM after 24 hrs by AnnexinV/PI-staining based flow cytometry; assay type: functional; procedure, shortened: as §2
[26] = system: KOPN-8; assay: Induction of apoptosis in human KOPN8 cells assessed as early apoptotic cells at 10 uM after 48 hrs by AnnexinV/PI-staining based flow cytometry; assay type: functional; procedure, shortened: as §2
[27] = system: KOPN-8; assay: Induction of apoptosis in human KOPN8 cells assessed as viable cells at 10 uM after 48 hrs by AnnexinV/PI-staining based flow cytometry; assay type: functional; details: read-out: Activity; procedure, shortened: as §2
[28] = system: KOPN-8; assay: Induction of apoptosis in human KOPN8 cells assessed as increase in caspase 3/7 activity at 0.1 to 50 uM after 24 hrs by Caspase-glo reagent based microplate reader analysis relative to control; assay type: functional; details: dose microM 0.1-50
Procedure, shortened: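 MDA-MB-231 or KOPN-8 cells treated at concentrations across 0–50 μM in dose response. Enzymatic activity of caspase-3/7 and caspase-9 measured and expressed as fold increase.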

[29] = Antiproliferative activity against human CEMTL cells assessed as growth inhibition after 48 hrs by PrestoBlue dye based fluorescence assay; assay type: functional, cell-based; details: CEM-TL
[30] = system: KOPN-8; assay: Induction of apoptosis in human KOPN8 cells assessed as viable cells at 10 uM after 72 hrs by AnnexinV/PI-staining based flow cytometry; assay type: functional; details: read-out: Activity; procedure, shortened: as §2
[31] = system: KOPN-8; assay: Induction of apoptosis in human KOPN8 cells assessed as early apoptotic cells at 10 uM after 72 hrs by AnnexinV/PI-staining based flow cytometry; assay type: functional; procedure, shortened: as §2
[32] = system: MV4-11; assay: Antiproliferative activity against human MV4-11 cells assessed as growth inhibition after 48 hrs by PrestoBlue dye based fluorescence assay; assay type: functional, cell-based; details: MV4-11, 48 h
[33] = system: KOPN-8; assay: Induction of apoptosis in human KOPN8 cells assessed as increase in caspase 9 activity at 0.1 to 50 uM after 24 hrs by Caspase-glo reagent based microplate reader analysis relative to control; assay type: functional; details: dose microM 0.1-50, time […]
[34] = system: KOPN-8; assay: Antiproliferative activity against human KOPN-8 cells assessed as growth inhibition after 48 hrs by PrestoBlue dye based fluorescence assay; assay type: functional, cell-based; details: KOPN-8, 48 h
[35] = system: KOPN-8; assay: Induction of apoptosis in human KOPN8 cells assessed as necrotic cells at 10 uM after 72 hrs by AnnexinV/PI-staining based flow cytometry; assay type: functional; procedure, shortened: as §2
[36] = system: KOPN-8; assay: Induction of apoptosis in human KOPN8 cells assessed as early apoptotic cells at 10 uM after 168 hrs by AnnexinV/PI-staining based flow cytometry; assay type: functional; procedure, shortened: as §2
[37] = system: KOPN-8; assay: Induction of apoptosis in human KOPN8 cells assessed as necrotic cells at 10 uM after 168 hrs by AnnexinV/PI-staining based flow cytometry; assay type: functional; procedure, shortened: as §2
[38] = system: KOPN-8; assay: Induction of apoptosis in human KOPN8 cells assessed as late apoptotic cells at 10 uM after 168 hrs by AnnexinV/PI-staining based flow cytometry; assay type: functional; procedure, shortened: as §2
[39] = system: KOPN-8; assay: Induction of apoptosis in human KOPN8 cells assessed as late apoptotic cells at 10 uM after 48 hrs by AnnexinV/PI-staining based flow cytometry; assay type: functional; procedure, shortened: as §2
[40] = system: KOPN-8; assay: Induction of apoptosis in human KOPN8 cells assessed as early apoptotic cells at 10 uM after 24 hrs by AnnexinV/PI-staining based flow cytometry; assay type: functional; procedure, shortened: as §2
[41] = system: THP-1; assay: Antiproliferative activity against human THP1 cells assessed as growth inhibition after 48 hrs by PrestoBlue dye based fluorescence assay; assay type: functional, cell-based; details: THP-1, 48 h
[42] = system: KOPN-8; assay: Induction of apoptosis in human KOPN8 cells assessed as necrotic cells at 10 uM after 48 hrs by AnnexinV/PI-staining based flow cytometry; assay type: functional; procedure, shortened: as §2
[43] = system: KOPN-8; assay: Induction of apoptosis in human KOPN8 cells assessed as necrotic cells at 10 uM after 24 hrs by AnnexinV/PI-staining based flow cytometry; assay type: functional; procedure, shortened: as §2
[44] = system: TF-1; assay: Antiproliferative activity against human TF1 cells assessed as growth inhibition after 48 hrs by PrestoBlue dye based fluorescence assay; assay type: functional, cell-based; details: TF-1, 48 h
[45] = system: Jurkat; assay: Antiproliferative activity against human Jurkat cells assessed as growth inhibition after 48 hrs by PrestoBlue dye based fluorescence assay; assay type: functional, cell-based

Cp [1]: 1985.4 nM | Tmax [2]: 15.5 h | Cmax [3]: 3970.8 nM
SMILES: CCCCCCCCCCCCCCCc1cccc(O[C@H]2C[C@@H](C(=O)NC(c3ccccc3)c3ccccc3)N(C(=O)[C@@H](NC(=O)[C@H](C)NC)C(C)(C)C)C2)c1

EC50 [4]: 6 µM | EC50 [6]: 6.1 µM | EC50 [9]: 4.1 µM | EC50 [10]: 6.2 µM | EC50 [13]: 7 µM | EC50 [14]: 10.2 µM | EC50 [16]: 2.8 µM | EC50 [17]: 9.2 µM | EC50 [19]: 3.9 µM
SMILES: CN[C@@H](C)C(=O)N[C@H](C(=O)N1C[C@@H](Oc2ccccc2)C[C@H]1C(=O)N[C@@H](Cc1ccc(-c2ccccc2)cc1)C(=O)NCCS)C(C)(C)C (H-[NMeA][Tle][Pro(cis-4-OPh)][Bip]-Cysteamide)
EC50 [5]: 5.3 µM | EC50 [7]: 6 µM | EC50 [8]: 2.9 µM | EC50 [11]: 8 µM | EC50 [12]: 6.2 µM | EC50 [15]: 6.2 µM | EC50 [18]: 5.9 µM | EC50 [20]: 3.9 µM | EC50 [21]: 9 µM

EC50 [32]: 9.2 µM | EC50 [16]: 6.5 µM | EC50 [41]: 9.5 µM | EC50 [45]: 21.7 µM
SMILES: CCCCCCCCCCCCCCCCCCSCCNC(=O)[C@@H]1CCCN1C(=O)[C@H](CCCNC(=N)N)NC(=O)C1(NC(=O)[C@@H]2CCCN2C(=O)[C@H](Cc2cc(F)cc(F)c2)NC(=O)[C@@H](N)CSCCCCCCCCCCCCCCCCCC)CCC1 (H-C(X3)[Phe(3,5-F2)]P[Ac4c]RP-X1)
viability at 10 µM [22]: 87.7% | Activity [23]: 6.63% | viability at 10 µM [24]: 68.2% | Activity [25]: 9.22% | Activity [26]: 1.19% | EC50 [5]: 5.6 µM | viability at 10 µM [27]: 87.1% | fold change (FC) [28]: 3.6 | EC50 [29]: 5.9 µM | viability at 10 µM [30]: 91.6% | Activity [31]: 0.58% | Activity [33]: inactive | EC50 [34]: 1 µM | Activity [35]: 1.23% | Activity [36]: 3.81% | Activity [37]: 1.59% | Activity [38]: 26.4% | Activity [39]: 9.59% | Activity [40]: 1.09% | Activity [42]: 2.15% | Activity [43]: 2.04% | EC50 [44]: 4.2 µM

EC50 [13]: 8.9 µM | EC50 [19]: 17.5 µM
SMILES: CCCCCCCCCCCCCCCCS[C@H]1C[C@@H](C(=O)NCC(c2ccccc2)c2ccccc2)N(C(=O)[C@@H](NC(=O)[C@H](C)NC)C(C)(C)C)C1

— ChEMBL document CHEMBL4699443, “Position of lipidation influences anticancer activity of Smac analogs” (Bioorg Med Chem Lett, 2019)
